Laboratory results taken from BindingDB's records for doi:10.1021/jm901214q (Abbott Laboratories, 2010).

Molecular target: Cannabinoid receptor 2 (Homo sapiens, UniProt P34972)
Experiment: Agonist activity at human recombinant CB2 receptor expressed in HEK293 cells coexpressing Galphaq/o5 assessed as calcium mobilization by FLIPR assay
Outline: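 HEK cells stably coexpressing human CB2 and chimeric Gαq/o5 were seeded at 75 000 cells/well the day before and loaded with no-wash calcium dye. Mean ± SEM, ≥3 experiments in duplicate.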

Chain of Cannabinoid receptor 2 (P34972 whole entry): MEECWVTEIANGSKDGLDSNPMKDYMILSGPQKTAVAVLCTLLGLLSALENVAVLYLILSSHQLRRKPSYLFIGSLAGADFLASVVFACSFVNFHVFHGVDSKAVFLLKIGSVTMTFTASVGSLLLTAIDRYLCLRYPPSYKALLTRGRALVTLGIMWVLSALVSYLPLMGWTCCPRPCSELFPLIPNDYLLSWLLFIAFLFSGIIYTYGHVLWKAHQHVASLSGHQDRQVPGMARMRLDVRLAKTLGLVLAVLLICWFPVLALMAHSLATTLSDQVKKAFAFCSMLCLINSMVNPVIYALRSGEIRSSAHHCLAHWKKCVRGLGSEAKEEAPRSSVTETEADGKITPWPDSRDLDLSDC

## CN1CCCCC1Cn1cc(C(=O)c2cc([N+](=O)[O-])ccc2I)c2ccccc21 (stereo unspecified) [3-[(2-iodo-5-nitrophenyl)carbonyl]-1-[(1-methylpiperidin-2-yl)methyl]-1H-indole]
  EC50: > 10 µM
